Data taken from ChEMBL document CHEMBL1177846, “Benzylidene/2-chlorobenzylidene hydrazides: synthesis, antimicrobial activity, QSAR studies and antiviral evaluation” (Eur J Med Chem, 2010).
In brackets after ≈: the same amount, converted by molar mass. Activity calls are given as the source filed them. The calls are words filed in the database; no cut-off is given here.

Legend:
[1] = test system: Respiratory syncytial virus; assay: Antiviral activity against RSV infected in human HeLa cells assessed as inhibition of virus-induced cytopathic effect after 3 days by MTS assay; format: functional, organism-based; conditions: 72 h
Summary of the method: (§1)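 Confluent cell monolayers were infected with 100 CCID50 of virus and allowed 2 h adsorption at 37 °C. Virus was then removed and serial compound dilutions were added. Cultures were incubated at 37 °C for 3 days, until CPE was complete in the untreated virus control. EC50 was the concentration giving 50% inhibition of virus-induced CPE, by visual score or by MTS formazan cell viability.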

[2] = (§2) Cytotoxicity against human HeLa cells after 3 days by MTS assay; format: cell-based; conditions: HeLa cells
Summary of the method: (§3)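 Uninfected HeLa cells were run in parallel with the antiviral assay and exposed to serial compound dilutions. CC50 is the 50% cytotoxic concentration from colorimetric formazan-based MTS cell viability.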

Coxsackievirus B4 [3] = assay: Antiviral activity against Coxsackie virus B4 infected in human HeLa cells assessed as inhibition of virus-induced cytopathic effect after 3 days by MTS assay; format: functional, organism-based; conditions: Enterovirus B, 72 h; summary of the method: as §1
[4] = test system: Vesicular stomatitis virus; assay: Antiviral activity against VSV infected in human HeLa cells assessed as inhibition of virus-induced cytopathic effect after 3 days by MTS assay; format: functional, organism-based; conditions: 72 h; summary of the method: as §1
Vaccinia virus = assay: Antiviral activity against Vaccinia virus infected in human HEL cells assessed as inhibition of virus-induced cytopathic effect after 3 days by MTS assay; format: functional, organism-based; conditions: Orthopoxvirus vaccinia; summary of the method: as §1
Influenza B virus = assay: Antiviral activity against influenza B virus infected in MDCK cells assessed as inhibition of virus-induced cytopathic effect after 3 days by MTS assay; format: functional, organism-based; summary of the method: as §1
Feline coronavirus = assay: Antiviral activity against Feline caronavirus infected in […] cells assessed as inhibition of virus-induced cytopathic effect after 3 days by MTS assay; format: functional, organism-based; summary of the method: as §1
Staphylococcus aureus = assay: Antibacterial activity against Staphylococcus aureus after 24 hrs by serial dilution method; format: functional
Coxsackievirus B4 [5] = assay: Antiviral activity against Coxsackie virus B4 infected in african green monkey Vero cells assessed as inhibition of virus-induced cytopathic effect after 3 days by MTS assay; format: functional, organism-based; summary of the method: as §1
Escherichia coli = assay: Antibacterial activity against Escherichia coli after 24 hrs by serial dilution method; format: functional
Felid alphaherpesvirus 1 = assay: Antiviral activity against Feline herpesvirus 1 infected in […] cells assessed as inhibition of virus-induced cytopathic effect after 3 days by MTS assay; format: functional, organism-based; summary of the method: as §1
Punta Toro virus = assay: Antiviral activity against Punta toro virus infected in african green monkey Vero cells assessed as inhibition of virus-induced cytopathic effect after 3 days by MTS assay; format: functional, organism-based; summary of the method: as §1
Influenza A virus [6] = assay: Antiviral activity against influenza A virus H3N2 infected in MDCK cells assessed as inhibition of virus-induced cytopathic effect after 3 days by MTS assay; format: functional, organism-based; summary of the method: as §1
Sindbis virus = assay: Antiviral activity against Simbidis virus infected in african green monkey Vero cells assessed as inhibition of virus-induced cytopathic effect after 3 days by MTS assay; format: functional, organism-based; summary of the method: as §1
Bacillus subtilis = assay: Antibacterial activity against Bacillus subtilis after 24 hrs by serial dilution method; format: functional
[7] = test system: Mammalian orthoreovirus 1; assay: Antiviral activity against Reovirus 1 infected in african green monkey Vero cells assessed as inhibition of virus-induced cytopathic effect after 3 days by MTS assay; format: functional, organism-based; summary of the method: as §1
Human alphaherpesvirus 1 [8] = assay: Antiviral activity against Herpes simplex virus 1 KOS infected in human HEL cells assessed as inhibition of virus-induced cytopathic effect after 3 days by MTS assay; format: functional, organism-based; summary of the method: as §1
HeLa = assay: as §2; format: cell-based; conditions: hela, 72 h; summary of the method: as §3
Human alphaherpesvirus 2 = assay: Antiviral activity against Herpes simplex virus 2 G infected in human HEL cells assessed as inhibition of virus-induced cytopathic effect after 3 days by MTS assay; format: functional, organism-based; conditions: strain G; summary of the method: as §1
Human alphaherpesvirus 1 [9] = assay: Antiviral activity against acyclovir-resistant […] kinase-deficient HSV1 KOS infected in human HEL cells assessed as inhibition of virus-induced cytopathic effect after 3 days by MTS assay; format: functional, organism-based; summary of the method: as §1
Human respirovirus 3 = assay: Antiviral activity against Parainfluenza 3 virus infected in african green monkey Vero cells assessed as inhibition of virus-induced cytopathic effect after 3 days by MTS assay; format: functional, organism-based; summary of the method: as §1
Influenza A virus [10] = assay: Antiviral activity against influenza A virus H1N1 infected in MDCK cells assessed as inhibition of virus-induced cytopathic effect after 3 days by MTS assay; format: functional, organism-based; summary of the method: as §1
[11] = test system: Vesicular stomatitis virus; assay: Antiviral activity against VSV infected in human HEL cells assessed as inhibition of virus-induced cytopathic effect after 3 days by MTS assay; format: functional, organism-based; summary of the method: as §1
Candida albicans = assay: Antifungal activity against Candida albicans after 48 hrs by serial dilution method; format: functional
Summary of the method: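 Serial compound dilutions in Sabouraud dextrose broth (tube dilution), incubated 37 °C for 48 h. MIC was read as the lowest concentration with no growth.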

Aspergillus niger = assay: Antifungal activity against Aspergillus niger after 7 days by serial dilution method; format: functional

Row | Compound | EC50 [1] | MCC at 72 h [2] | EC50 (Coxsackievirus B4 [3]) | EC50 [4] | inhibition (Vaccinia virus) | inhibition (Influenza B virus) | inhibition (Feline coronavirus) | MBC (Staphylococcus aureus) [uM/ml] | inhibition (Coxsackievirus B4 [5]) | MBC (Escherichia coli) [uM/ml] | inhibition (Felid alphaherpesvirus 1) | inhibition (Punta Toro virus) | inhibition (Influenza A virus [6]) | inhibition (Sindbis virus) | MBC (Bacillus subtilis) [uM/ml] | inhibition [7] | inhibition (Human alphaherpesvirus 1 [8]) | inhibition (Human alphaherpesvirus 2) | inhibition (Human alphaherpesvirus 1 [9]) | inhibition (Human respirovirus 3) | other results
1 | Nc1ncnc2c1ncn2C[C@H](O)CO [(S)-DHPA] | > 250 µM | > 250 µM | > 250 µM | > 250 µM |  |  |  |  |  |  |  |  |  |  |  |  |  |  |  |  | CC50 at 72 h [2]: > 250 µg/mL
2 | COc1cc(OC)cc(C(=O)N/N=C/c2ccccc2Cl)c1 | > 20 µg/mL | 100 µg/mL | > 20 µg/mL | 13.2 µg/mL | inactive | inactive | inactive | >0.157 | inactive | >0.157 | inactive | inactive | inactive | inactive | 0.039 | inactive | inactive | inactive | inactive | inactive | CC50 (HeLa): 64 µg/mL (≈ 201 µM); inhibition (Influenza A virus [10]): inactive; inhibition [11]: inactive; -logMIC (Candida albicans): 2.01; MFC (Candida albicans): 0.019 uM/ml; -logMIC (Aspergillus niger): 1.56; MFC (Aspergillus niger): >0.157 uM/ml
3 | CCCCCCCCCCCCCC(=O)N/N=C/c1ccccc1Cl |  |  |  |  | inactive | inactive | inactive | >0.137 | inactive | 0.034 | inactive | inactive | inactive | inactive | >0.137 | inactive | inactive | inactive | inactive | inactive | inhibition (Influenza A virus [10]): inactive; inhibition [11]: inactive; MFC (Candida albicans): >0.137 uM/ml; -logMIC (Aspergillus niger): 1.12; MFC (Aspergillus niger): >0.137 uM/ml
4 | NC(=O)c1ncn([C@@H]2O[C@H](CO)[C@@H](O)[C@H]2O)n1 [RIBAVIRIN] | 6.6 µM | > 250 µM | 73.1 µM | 17.2 µM |  |  |  |  |  |  |  |  |  |  |  |  |  |  |  |  | CC50 at 72 h [2]: > 250 µg/mL
5 | O=C(N/N=C/c1ccccc1)c1cc([N+](=O)[O-])cc([N+](=O)[O-])c1 |  |  |  |  | inactive | inactive | inactive | >0.159 | inactive | >0.159 | inactive | inactive | inactive | inactive | 0.159 | inactive | inactive | inactive | inactive | inactive | inhibition (Influenza A virus [10]): inactive; inhibition [11]: inactive; MFC (Candida albicans): 0.159 uM/ml; -logMIC (Aspergillus niger): 1.7; MFC (Aspergillus niger): 0.079 uM/ml
